mIAP activ – increases mouse intestinal alkaline phosphatase activity. muIAP, CDP-Star luminescence, 30 min; hits give high values; 1 = vehicle-only enzyme signal, 0 = enzyme-free wells. hit rate 0.24% among 330,000. activation factor at 10 µM;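 active = activation factor of at least 2 at 20 µM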
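Assay system: mouse IAP enzyme; reagent: chemiluminescent substrate CDP-Star; dosing: test compounds delivered from DMSO solution; schedule: 30 min at room temperature; measured by: luminescence from enzymatic CDP-Star hydrolysis; controls: DMSO-only wells and no-enzyme negative control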
bIAP inh – intestinal alkaline phosphatase (bovine) inhibition. 190,000 tested, under 10 active. inhibition, % at 20 µM. purified bovine IAP, CDP-star luminescence, 30 min;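 active = over 50% inhibition of intestinal alkaline phosphatase at 20 µM in the single-dose screen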
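System: purified bovine intestinal alkaline phosphatase (IAP) enzyme; Input: IAP diluted 1/65,000,000 in the well; Measured by: CDP-star luminescence signal; Compound dosing: 20 µM single dose; Incubation: 30 min reaction at room temperature.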
hIAP block – human IAP inhibition; P09923; purified IAP, CDP-Star luminescence, 30 min; inhibition, % at 10 µM; hit rate 0.12% among 330,000; AID 2544;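 active = inhibition reaching a set limit with compound at 10 µM in the primary screen, cut at about 35% in these data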;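 note: plate controls were DMSO wells with enzyme for no effect and no-enzyme buffer wells for full effect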
Target sequence (P09923 whole entry, looked up): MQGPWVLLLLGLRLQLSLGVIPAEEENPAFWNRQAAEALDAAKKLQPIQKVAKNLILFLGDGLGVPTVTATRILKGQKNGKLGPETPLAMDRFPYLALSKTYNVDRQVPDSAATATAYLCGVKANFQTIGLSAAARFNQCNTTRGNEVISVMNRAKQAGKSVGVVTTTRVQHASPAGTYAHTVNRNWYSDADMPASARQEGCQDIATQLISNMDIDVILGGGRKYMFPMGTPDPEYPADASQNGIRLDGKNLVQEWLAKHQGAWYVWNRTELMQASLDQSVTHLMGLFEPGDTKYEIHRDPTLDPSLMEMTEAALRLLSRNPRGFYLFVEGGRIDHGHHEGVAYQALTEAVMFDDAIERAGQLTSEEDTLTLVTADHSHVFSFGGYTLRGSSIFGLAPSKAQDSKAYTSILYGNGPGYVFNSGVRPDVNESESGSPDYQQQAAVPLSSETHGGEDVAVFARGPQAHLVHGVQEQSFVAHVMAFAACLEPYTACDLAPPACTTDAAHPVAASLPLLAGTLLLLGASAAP
bIAP activator – increases bovine intestinal alkaline phosphatase activity | purified bovine IAP, CDP-star luminescence, 30 min; hits give high values; fold of DMSO-control signal, blank-subtracted | AID 1016 | activation factor at 20 µM | hit rate 0.17% among 200,000;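 active = activation factor of 2 or more at 20 µM, a signal rise over negative controls twice the positive control's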
mIAP inh – mouse IAP inhibition. purified mouse IAP, CDP-Star luminescence, 30 min. inhibition, % at 10 µM. hit rate 0.2% among 330,000. AID 2806;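 active = inhibition of at least 40% at 10 µM in the primary screen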;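 note: plate controls were DMSO with enzyme for no effect and no enzyme wells for full effect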
hIAP act – increases human intestinal alkaline phosphatase activity; AID 2524; activation factor at 10 µM; purified human IAP, CDP-Star luminescence, 30 min; hits give high values; 1 = vehicle-only enzyme, 0 = enzyme-free background; hit rate 0.16% among 330,000;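 active = activation factor of the enzyme at least 2-fold when tested at 20 µM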
hIAP act confirm – human IAP activation confirmation; shares compounds with hIAP act; purified IAP, CDP-Star luminescence, 30 min; hits give low values; activation (%Activity, negative = activation), % at 8.3 µM; hit rate 10% among 880;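 active = at least twofold enzyme activation in any of six single-dose repeats, which the averaged readout prints as negative percent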
mIAP inh conf – mouse IAP inhibition confirmation; shares compounds with mIAP inh; purified mouse IAP, CDP-Star luminescence, 30 min; inhibition, % at 10 µM; hit rate 4.7% among 11,000; AID 434971;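 active = inhibition of at least 40% at 10 µM in either of the two replicates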;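 note: plate controls were DMSO wells with enzyme for no effect and buffer wells lacking enzyme for full effect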
* hit, by the source's call; i = inactive; / = no result given. In the library only some 0.77% were active in any assay of this set; here they are far more common.

SMILES	mIAP activ	bIAP inh	hIAP block	bIAP activator	mIAP inh	hIAP act	hIAP act confirm	others
NS(=O)(=O)c1ccc(CNC(=O)/C=C/c2ccco2)cc1	0.54	/	2	/	46*	0.98	/	mIAP inh conf=50*
CCCNC(=S)N1CCN(c2nc(C)nc3sc4c(c23)CCCC4)CC1	1.2	-3	-11	1	-20	1.1	/
COc1ccc(C(C)NC(=S)NCc2ccc(F)cc2)cc1 (stereo not given)	1.3	/	5	/	-33	0.95	/
Cc1noc(C)c1C(=O)NC1CCCc2ccccc21 (stereo not given)	0.98	8	6	0.9	2	0.94	/
COc1cc(CN2CCc3ccc(NC(=O)CCc4ccccc4OC)cc3C2)ccc1O	1.2	/	36*	/	-20	0.64	-24
COc1ccc(C2CC(c3ccc(C(F)(F)F)cc3)=NN2c2ccc(S(N)(=O)=O)cc2)cc1 (stereo not given)	1.7	/	/	/	-74	/	/
COCCNS(=O)(=O)c1ccc2c(c1)oc(=O)c1cc(S(=O)(=O)NCCOC)ccc12	1	-2	-11	1	0	1.1	/
O=C(Nc1ccc(Cl)c(Cl)c1)Nc1cc(C(=O)N2CCOCC2)ccc1N1CCCCC1	10*	/	-82	/	i	1.8	/	mIAP inh conf=-167
O=C(Nc1ccc(Cl)cc1)C1CC(=O)n2c(nc3ccccc32)N1 (stereo not given)	2.7*	2	-104	1	-169	2*	-7	mIAP inh conf=-106
O=C(COc1ccccc1Cl)Nc1nnc(S(=O)(=O)N2CCCCCC2)s1	0.99	/	-8	/	1	1.1	/
Oc1cccc(/C=N/N=C/c2cccc(O)c2O)c1O	0.64	/	-101	/	36	2*	-57
CC(=O)Nc1nc(-c2cccc3ccccc23)cs1	0.93	/	-14	/	7	1.1	/
CCN(CC)c1ccc(S(=O)(=O)N2CCOCC2)cc1NC(=O)CNCc1ccccc1	1.1	/	-26	/	-11	1.3	/
CC(C)Oc1cccc(C(=O)Nc2ccc(N3CCN(S(C)(=O)=O)CC3)cc2)c1	1	2	-6	1	-4	1.1	/
O=C(CSc1nc2ccccc2n1Cc1ccc(Cl)cc1)N/N=C/c1ccc(C(=O)O)cc1	1.1	-15	7	1.1	-8	0.93	/
CC(=O)Nc1ccc(S(=O)(=O)/N=C2/NC(=O)/C(=C\c3ccco3)S2)cc1	0.54	-18	5	1.2	46*	0.95	/	mIAP inh conf=49*
O=c1c(O)c(-c2ccccc2)oc2cc(O)cc(O)c12	0.94	/	-22	/	6	1.2	/
CCC(C)c1ccc(C(C)NC(=S)NC2CCCCC2)cc1 (stereo not given)	4.7*	/	-256	/	-370	3.6*	-72
CC(=O)c1sc2nc(-c3ccco3)ccc2c1N	0.41	/	-19	/	59*	1.2	/	mIAP inh conf=63*
COc1cc(OC)cc(C(=O)NNC(=O)c2nn(C)c(=O)c3ccccc23)c1	1	/	-106	/	-4	2.1*	23
CN(CC(=O)NC(c1ccccc1)c1ccccc1)Cc1nc2ccccc2c(=O)[nH]1	2.1*	-149	-122	2.5*	-109	2.2*	-7	mIAP inh conf=-171
Cc1ccc2cc(C(c3nnnn3Cc3ccccc3)N3CCc4ccccc43)c(=O)[nH]c2c1 (stereo not given)	0.92	6	-5	0.9	8	1.1	/
CCOc1cc(Cl)c(NC(=O)CC)cc1OCC	1	13	3	0.9	0	0.97	/
CCN(C1=NS(=O)(=O)c2ccccc21)N(CC)S(=O)(=O)c1ccc(C)cc1	0.79	9	-4	0.9	21	1	/
COC(=O)c1ccc(NC(=O)C2CC3CCC2C3)cc1 (stereo not given)	1.1	/	6	/	-7	0.94	/
SMILES	mIAP activ	bIAP inh	hIAP block	bIAP activator	mIAP inh	hIAP act	hIAP act confirm	others
CCCCN1C(=O)/C(=C/C=C2\N(C)c3ccccc3C2(C)C)SC1=S	0.49	/	23	0.5	51*	0.77	/	mIAP inh conf=43*
Cc1ccc(NC(=O)NNC(=O)c2cc3ccccc3cc2O)cc1	0.96	/	-112	/	4	2.1*	-70*
CN(C)c1ccc2nc3c(=O)[nH]c(=O)nc-3n(CC(O)C(O)C(O)CO)c2c1 (stereo not given)	0.59	/	52*	/	41*	0.48	-87*	mIAP inh conf=46*
Cc1ccc(NC(=O)c2ccncc2)cc1[N+](=O)[O-]	1.1	-12	-105	1.1	-7	2.1*	54
CCOC(=O)C1=C(c2ccc(OC)cc2)OC(N)=C(C#N)C1c1cccnc1 (stereo not given)	1	/	-195	/	-4	3*	-1
Nc1c(/C=C2/C=CC(=O)C(O)=C2)c(=O)nc2sc(CC(=O)N3CCCCC3)nn12	0.39	/	54*	/	61*	0.46	4	mIAP inh conf=83*
COc1cc(C(=O)Nc2nc3ccccc3[nH]2)ccc1OC(F)F	1	/	-20	/	0	1.2	/
Cc1cccc(NC(=O)NC2CCCCCCC2)c1	2.2*	/	-35	/	-118	1.3	/	mIAP inh conf=-145
COc1ccc2oc(C(=O)OCC(=O)N3CCCC(C)C3)c(C)c2c1 (stereo not given)	1	/	-10	/	-2	1.1	/
COc1cccc(NC(=S)N/N=C2\CC(C)(C)Oc3ccc(O)cc32)c1	0.83	2	-18	1	16	1.2	/
C#CCOCCOCCOCCNc1nc(N2CCN(C(=O)CCCCCCCCCCNC(=O)Cn3cc(CCCCCN)nn3)CC2)nc(N2CCN(C(=O)CCCCCCCCCCNC(=O)[C@H]([C@@H](C)CC)n3cc(CCCCN=C(N)N)nn3)CC2)n1	9.7*	/	-19	/	i	1.2	/	mIAP inh conf=i
CNc1nnc(-c2cc3ccccc3oc2=O)s1	0.42	/	73*	0.1	58*	0.27	33	mIAP inh conf=66*
Cc1ccccc1C(=O)N1CCC(C(=O)Nc2cccc(F)c2)CC1	1.1	-12	-16	1.1	-9	1.2	/
CCOc1cccc(CN2CCC(n3nccc3NC(=O)CCCc3ccccc3)CC2)c1	2.4*	/	-246	/	-138	3.5*	-10	mIAP inh conf=-130
CCCC1=NN2C(=N)/C(=C\c3ccc(SCc4ccco4)o3)C(=O)N=C2S1	0.43	17	11	0.8	57*	0.89	/	mIAP inh conf=70*
CCCCNC(=O)CSc1nc2cc3c(cc2c(=O)n1CCC(=O)NCCc1ccc(OC)c(OC)c1)OCO3	1.5	-101	-34	2*	-54	1.3	/
CN(CC(=O)Nc1ccccc1Cl)C(=O)COC(=O)c1cnccn1	1	/	35*	/	-3	0.65	-1
COc1cc(/C=C2\SC(=S)N(NC(=O)c3ccncc3)C2=O)ccc1O	0.63	/	35*	/	37	0.65	-3
O=C(CCCc1ccccc1)Nc1ccnn1C1CCN(Cc2ccc(Cl)cc2)CC1	2.5*	/	-195	/	-150	2.9*	-2	mIAP inh conf=-118
COC(=O)c1ccc(N2CCOCC2)c(NC(=O)Nc2cccc(OC)c2)c1	1.2	-1	0	1	-23	1	/
CCCC(=O)Nc1nnc(SCC(=O)Nc2nc(C)cs2)s1	0.88	/	19	/	12	0.81	/
COc1cc(CNCCO)cc(Br)c1OCc1ccccc1	1.1	-4	-17	1	-10	1.2	/
